Values after ≈ are worked out from the molar mass of the structure shown.

Data on one compound can be found in ChEMBL document CHEMBL3085699, “Design, synthesis, and biological evaluation of indole-2-carboxamides: a promising class of antituberculosis agents” (J Med Chem, 2013).

For data set [1], the system named is Mycobacterium tuberculosis. Kind of data set: Ratio of isoniazid MIC50 to compound MIC50 against Mycobacterium tuberculosis H37Rv ATCC 27294. In kind it is functional. The method, boiled down: (§1)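 H37Rv grown in 7H9 broth with 0.05% Tween 80 and 10% ADS. Compounds in 90% DMSO, three-fold serially diluted in duplicate. Early-log culture diluted to OD600 0.02 was added, then incubated at 37 °C for 5 days. Growth read by absorbance. MIC50 (50% growth inhibition) taken from non-linear curve fits. Isoniazid ran as internal control in every assay.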

A short description of data set [2]: Intrinsic clearance in mouse liver microsomes by LC/MS/MS analysis. In kind it is ADME, Microsome. The following applies: read-out: CLH. In outline: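 Compound depletion in liver microsomes of the named species, measured by LC/MS/MS. In vitro half-life gave hepatic extraction ratio and predicted metabolic clearance.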
(In general: Liver microsomes are vesicles of endoplasmic reticulum, rich in cytochrome P450 enzymes.)

The nature of data set [3]: Aqueous solubility of the compound at pH 6.8 after 24 hrs by high-throughput equilibrium solubility assay. In kind it is physicochemical. The following applies: buffer. In outline:
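Miniaturized shake-flask equilibrium method. DMSO stock removed by centrifugal evaporation, aqueous buffer added, shaken 24 h. Plunger pushed through a filter membrane, shaken a further 30 min, and filtrate quantified by HPLC.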

In data set [4] the test system is Mycobacterium tuberculosis. Briefly: Antimicrobial activity against Mycobacterium tuberculosis H37Rv ATCC 27294 after 5 days by three-fold serial dilution assay. The class given is functional. The following applies: H37Rv ATCC 27294, 120 h. In outline: as §1

For the compound `Cc1cc(C)c2cc(C(=O)N[C@@H]3CCCC[C@@H]3C)[nH]c2c1`, in data set [1], the Ratio is 4. Moreover, the microsomal CLint in data set [2] amounted to 433 µL/min/mg. The thermodynamic solubility at 24 h in data set [3] is less than 4 µM. In data set [4], this compound registered an MIC50 of 0.079 µM (≈ 0.0225 µg/mL).

As a reminder, the solubility (thermodynamic) is the concentration in solution at equilibrium with solid. In general, MIC50 refers to the lowest concentration that inhibits either 50% of growth or 50% of the strains tested, depending on the study.
